Test results taken from ChEMBL document CHEMBL1127561, “Novel spirosuccinimide aldose reductase inhibitors derived from isoquinoline-1,3-diones: 2-[(4-bromo-2-fluorophenyl)methyl]-6- fluorospiro[isoquinoline-4(1H),3'-pyrrolidine]-1,2',3,5'(2H)-tetrone and congeners. 1” (J Med Chem, 1994).
The source made the active and inactive calls. No cut-off for these calls is given here.

Legend:
[1] = Log P value by using Octanol / pH 7.4 buffer; assay type: physicochemical
How it was run: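 Partition measured between octanol and pH 7.4 buffer.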

[2] = biological target: Aldo-keto reductase family 1 member B1 (Bos taurus) (UniProt P16116); assay: Inhibition of aldose reductase activity in a partially purified bovine lens preparation at 10e-7 M
How it was run: (§1)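 Partially purified bovine lens aldose reductase (ammonium sulfate fractionation). NADPH oxidation read at 340 nm, 37 °C, in 30 mM sodium phosphate pH 6.2, 0.2 M LiSO4, […], 1% DMSO. Enzyme was preincubated with inhibitor for 5 min, then the reaction was started with 5 mM DL-glyceraldehyde. Duplicates; IC50 from linear regression of log concentration vs percent inhibition.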

Rattus norvegicus [3] = assay: Percentage Inhibition of galactitol accumulation in the sciatic nerve of rats fed with the dose of 1.0 mg/kg/day; assay type: functional
How it was run: (§2)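 Male Sprague-Dawley rats (70-90 g), six per group, fed 20% galactose chow with compound in the diet for 4 days; glucose-fed controls. After a 3-h fast, lens or sciatic nerve galactitol was measured as nmol/mg wet weight. Percent inhibition vs galactose-fed controls, mean ± SEM; ANOVA with Dunnett's test.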

[4] = biological target: Aldo-keto reductase family 1 member B1 (Bos taurus) (UniProt P16116); assay: Inhibition of aldose reductase activity in a partially purified bovine lens preparation at 4*10e-8 M; how it was run: as §1
[5] = biological target: T1, Aldo-keto reductase family 1 member B1 (Bos taurus, UniProt P16116); assay: In vitro inhibition of aldose reductase activity in a partially purified bovine lens preparation
Rattus norvegicus [6] = assay: Percentage Inhibition of galactitol accumulation in the sciatic nerve of rats fed with the dose of 0.6 mg/kg/day; assay type: functional; how it was run: as §2
Rattus norvegicus [7] = assay: Percentage Inhibition of galactitol accumulation in the lens of rats fed with the dose of 1.0 mg/kg/day; NS=Not significant; assay type: functional, organism-based; details: Lens of camera-type eye; how it was run: as §2
Rattus norvegicus [8] = assay: Percentage Inhibition of galactitol accumulation in the lens of rats fed with the dose of 3.0 mg/kg/day; NS=Not significant; assay type: functional, organism-based; details: Lens of camera-type eye; how it was run: as §2
Rattus norvegicus [9] = assay: Percentage Inhibition of galactitol accumulation in the sciatic nerve of rats fed with the dose of 3.0 mg/kg/day; assay type: functional; how it was run: as §2
Rattus norvegicus [10] = assay: Percentage Inhibition of galactitol accumulation in the sciatic nerve of rats fed with the dose of 1.0 mg/kg/day (values are mean of six animals); assay type: functional; how it was run: as §2
Rattus norvegicus [11] = assay: Percentage Inhibition of galactitol accumulation in the sciatic nerve of rats fed with the dose of 1.1 mg/kg/day; assay type: functional; how it was run: as §2
Rattus norvegicus [12] = assay: Percentage Inhibition of galactitol accumulation in the sciatic nerve of rats fed with the dose of 0.5 mg/kg/day; assay type: functional; how it was run: as §2
[13] = biological target: T1, Aldo-keto reductase family 1 member B1; assay: In vitro inhibition of aldose reductase activity in a partially purified bovine lens preparation at 4*10e-8 M; NS=Not significant; how it was run: as §1
[14] = biological target: T1, Aldo-keto reductase family 1 member B1; assay: Compound was evaluated In vitro for inhibition of aldose reductase activity in a partially purified bovine lens preparation at 10e-7 M; NS=Not significant; how it was run: as §1
[15] = Half-life In vitro; assay type: ADME
Rattus norvegicus [16] = organism: Rattus norvegicus; assay: Percentage Inhibition of galactitol accumulation in the sciatic nerve of rats
Rattus norvegicus [17] = assay: Percentage Inhibition of galactitol accumulation in the lens of rats fed with the dose of 0.8 mg/kg/day; NS=Not significant; assay type: functional, organism-based; details: Lens of camera-type eye; how it was run: as §2
Rattus norvegicus [18] = organism: Rattus norvegicus; assay: Dose at which the tissue level of polyol accumulation was reduced by 50% was evaluated for galactosemic rat in lens; assay type: functional; details: Lens of camera-type eye
How it was run: (§3)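 Male Sprague-Dawley rats (70-90 g, six per group) fed chow with 20% galactose and compound in the diet for 4 or 14 days. After a 3-h fast, lens and sciatic nerve were removed and frozen, and galactitol was quantitated in nmol/mg wet weight. ED50 from nonlinear regression of log dose vs tissue polyol.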

Rattus norvegicus [19] = organism: Rattus norvegicus; assay: Dose at which the tissue level of polyol accumulation was reduced by 50% was evaluated for STZ diabetic rat in sciatic nerve; assay type: functional
How it was run: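 Male Sprague-Dawley rats (200-250 g, 12 per group) made diabetic with streptozocin 60 mg/kg iv in cold 0.03 M citrate pH 4.5; plasma glucose kept between 300 and 550 mg/dl. Compound was suspended in 2% Tween 80/saline and gavaged daily for 14 days. On day 15, RBC, lens and sciatic nerve polyol was measured. ED50 by nonlinear regression of log dose.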

Rattus norvegicus [20] = assay: Percentage Inhibition of galactitol accumulation in the sciatic nerve of rats fed with the dose of 0.8 mg/kg/day; assay type: functional; how it was run: as §2
Rattus norvegicus [21] = organism: Rattus norvegicus; assay: Dose at which the tissue level of polyol accumulation was reduced by 50% was evaluated for galactosemic rat in sciatic nerve; assay type: functional; how it was run: as §3

**Q.** Which logD [1] does the source give for `CN1C(=O)c2ccc(Br)cc2C2(CC(=O)NC2=O)C1=O` (stereo unspecified) here?
**A.** 0.8

**Q.** And the inhibition [2]?
**A.** 85%

**Q.** What about the inhibition in vivo at 1 mg/kg/day (Rattus norvegicus [3]) of the same molecule?
**A.** 54%

**Q.** What about the inhibition [4] of the same molecule?
**A.** 43%

**Q.** With `COc1ccc(CN2C(=O)c3ccccc3C3(CC(=O)NC3=O)C2=O)cc1` (stereo unspecified) as the molecule, how does the IC50 [5] read?
**A.** 25 nM

**Q.** With `O=C1CC2(C(=O)N1)C(=O)N(Cc1ccc(Br)cc1F)C(=O)c1ccc(Cl)cc12` (stereo unspecified) as the molecule, how does the inhibition in vivo at 0.6 mg/kg/day (Rattus norvegicus [6]) read?
**A.** 29%

**Q.** And the IC50 [5]?
**A.** 30 nM

**Q.** What does the source list for `O=C1CC2(C(=O)N1)C(=O)N(Cc1ccc(Cl)c(Cl)c1)C(=O)c1ccccc12` (stereo unspecified)?
**A.** logD [1]: 3.09; inhibition (Rattus norvegicus [7]): inactive; inhibition (Rattus norvegicus [8]): inactive; inhibition in vivo at 3 mg/kg/day (Rattus norvegicus [9]): 76%; inhibition in vivo at 1 mg/kg/day (Rattus norvegicus [10]): 64%; IC50 [5]: 22 nM; inhibition in vivo at 1.1 mg/kg/day (Rattus norvegicus [11]): 64%

**Q.** Which inhibition in vivo at 0.5 mg/kg/day (Rattus norvegicus [12]) does the source give for `O=C1CC2(C(=O)N1)C(=O)N(Cc1ccc(Br)cc1F)C(=O)c1c(F)cccc12` (stereo unspecified) here?
**A.** 51%

**Q.** What about the IC50 [5] of the same molecule?
**A.** 23 nM

**Q.** Which results are given for `CON1C(=O)c2ccccc2C2(CC(=O)NC2=O)C1=O` (stereo unspecified)?
**A.** IC50 [13]: Not Active; IC50 [14]: Not Active

**Q.** For `COc1cc2c(cc1Br)C(=O)N(C)C(=O)C21CC(=O)NC1=O` (stereo unspecified), which inhibition [2] is on record?
**A.** 17%

**Q.** What does the source list for `CCN1C(=O)c2ccccc2C2(CC(=O)NC2=O)C1=O` (stereo unspecified)?
**A.** inhibition [2]: 27%; inhibition [4]: 17%

**Q.** What does the source list for `CN1C(=O)c2cccc(Cl)c2C2(CC(=O)NC2=O)C1=O` (stereo unspecified)?
**A.** inhibition [2]: 24%; inhibition [4]: 11%

**Q.** Which IC50 [5] does the source give for `O=C1CC2(C(=O)N1)C(=O)N(Cc1nc3ccccc3s1)C(=O)c1ccccc12` (stereo unspecified) here?
**A.** 15 nM

**Q.** With `O=C1CC2(C(=O)N1)C(=O)N(Cc1ccc(C(F)(F)F)cc1)C(=O)c1ccccc12` (stereo unspecified) as the molecule, how does the IC50 [5] read?
**A.** 25 nM

**Q.** Which IC50 [5] does the source give for `O=C1CC2(C(=O)N1)C(=O)N(Cc1ccc(Br)cc1)C(=O)c1ccccc12` (stereo unspecified) here?
**A.** 22 nM

**Q.** With `O=C1C[C@]2(C(=O)N1)C(=O)N(Cc1ccc(Br)cc1F)C(=O)c1ccc(F)cc12` as the molecule, how does the half-life [15] read?
**A.** 0.5 h

**Q.** What about the IC50 [5] of the same molecule?
**A.** 32 nM

**Q.** What about the ED50 (Rattus norvegicus [16]) of the same molecule?
**A.** 0.15 mg/kg

**Q.** For `COc1ccc2c(c1)C1(CC(=O)NC1=O)C(=O)N(C)C2=O` (stereo unspecified), which inhibition [2] is on record?
**A.** 63%

**Q.** And the inhibition [4]?
**A.** 30%

**Q.** Which results are given for `O=C1CC2(C(=O)N1)C(=O)N(Cc1ccc(Br)cc1F)C(=O)c1ccccc12` (stereo unspecified)?
**A.** logD [1]: 2.74; inhibition (Rattus norvegicus [17]): inactive; inhibition in vivo at 0.5 mg/kg/day (Rattus norvegicus [12]): 82%; ED50 (Rattus norvegicus [18]): ~10 mg/kg/day; ED50 (Rattus norvegicus [19]): 0.07 mg/kg/day; inhibition in vivo at 0.8 mg/kg/day (Rattus norvegicus [20]): 88%; ED50 (Rattus norvegicus [21]): 0.3 mg/kg/day

**Q.** Which IC50 [5] does the source give for `O=C1CC2(C(=O)N1)C(=O)N(Cc1ccc(Cl)cc1)C(=O)c1ccccc12` (stereo unspecified) here?
**A.** 22 nM

**Q.** For `O=C1C[C@@]2(C(=O)N1)C(=O)N(Cc1ccc(Br)cc1F)C(=O)c1ccccc12`, which half-life [15] is on record?
**A.** 4 h

**Q.** And the inhibition in vivo at 0.5 mg/kg/day (Rattus norvegicus [12])?
**A.** 83%

**Q.** And the IC50 [5]?
**A.** 9.7 nM

**Q.** For `O=C1CC2(C(=O)N1)C(=O)N(Cc1nc3cc(C(F)(F)F)ccc3s1)C(=O)c1ccc(F)cc12` (stereo unspecified), which logD [1] is on record?
**A.** 3.16

**Q.** And the inhibition in vivo at 1 mg/kg/day (Rattus norvegicus [3])?
**A.** 53%

**Q.** And the IC50 [5]?
**A.** 26 nM

**Q.** For `COc1cc2c(cc1Br)C1(CC(=O)NC1=O)C(=O)N(Cc1ccc(Br)cc1F)C2=O` (stereo unspecified), which inhibition in vivo at 0.5 mg/kg/day (Rattus norvegicus [12]) is on record?
**A.** 55%

**Q.** What about the IC50 [5] of the same molecule?
**A.** 28 nM

**Q.** Which inhibition [2] does the source give for `Cc1ccc2c(c1)C1(CC(=O)NC1=O)C(=O)N(C)C2=O` (stereo unspecified) here?
**A.** 65%

**Q.** What about the inhibition [4] of the same molecule?
**A.** 35%

**Q.** What does the source list for `CN1C(=O)c2ccc(F)cc2C2(CC(=O)NC2=O)C1=O` (stereo unspecified)?
**A.** inhibition [2]: 74%; inhibition [4]: 36%
